# Laboratory results published in PubChem BioAssay AID623984 (Vanderbilt High Throughput Screening Facility, 2012).
# The source made the active and inactive calls. How the calls were made is not given here.
# Molecular target: Inward rectifier potassium channel 2 (Homo sapiens) (UniProt P63252)
# Assay: Kir2.1 channel activation or block, dose response, selectivity assay for GIRK activator project, cell-based, human, thallium flux, concentration-response (AID 623984)
# How it was run: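 Material – hKir2.1 T-REx-293 cells, tetracycline-induced · Reagent – bicarbonate thallium stimulus (Tl2SO4, NaHCO3, pH 7.4) plus EC20 glutamate · Dosing – compound addition solution containing 0.2% DMSO · Incubation – compound exposure 4 min before thallium stimulus · Technique – thallium flux fluorescence, FluoZin-2 AM dye, sampled at 1 Hz · Controls – vehicle wells as reference, uninduced wells as background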
# Sequence of Inward rectifier potassium channel 2 (Homo sapiens) (P63252 whole entry, looked up): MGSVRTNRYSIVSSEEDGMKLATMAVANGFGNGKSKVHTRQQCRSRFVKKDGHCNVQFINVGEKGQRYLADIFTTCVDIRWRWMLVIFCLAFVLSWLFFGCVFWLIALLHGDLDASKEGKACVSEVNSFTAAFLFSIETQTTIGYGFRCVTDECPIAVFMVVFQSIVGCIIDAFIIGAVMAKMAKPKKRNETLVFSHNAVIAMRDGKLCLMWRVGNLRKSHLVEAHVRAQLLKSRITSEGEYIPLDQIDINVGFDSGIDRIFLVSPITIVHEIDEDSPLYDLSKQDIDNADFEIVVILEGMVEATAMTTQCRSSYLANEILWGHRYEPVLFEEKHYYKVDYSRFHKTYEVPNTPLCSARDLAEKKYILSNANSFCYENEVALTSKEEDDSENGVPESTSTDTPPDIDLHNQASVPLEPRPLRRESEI
compound,measurement,value
Cc1cc(NC(=O)Nc2ccc(F)c(F)c2)n(-c2ccccc2)n1,outcome,inactive
